Dynein transport – dynein cargo transport inhibition. 3617.4 mouse cells, GR-EGFP nuclear translocation imaging; test concentration mostly 20 µM; stimulated with dexamethasone, 1 µM; stronger effect = lower value. z-score, hits read low. 220,000 tested, 0.47% active. AID 1381;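 active = plate z-score of nuclear minus cytoplasmic receptor signal below a set negative limit, without overly bright fluorescence or cell loss, cut at about -3.5 in these data, passing the limit was not always enough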;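 also: z-score of nuclear minus cytoplasmic ring GR-EGFP intensity difference per well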
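Schedule: 48 h induction, then 1 h compound, then 30 min agonist, 37 °C. Buffer or medium: tetracycline-free induction medium containing charcoal-stripped FBS. Reagent: 1.0 µM final dexamethasone stimulus. Evaluation: nuclear versus cytoplasmic GR-EGFP signal, averaged per well. Signal: high-content fluorescence imaging after fixation.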
EP2 modulator – modulates human prostaglandin E2 receptor EP2 signaling; induction, % at 25 µM; EP2-expressing cells, cAMP HTRF FRET, PGE2 co-stimulation; AID 940; 260,000 tested, 0.83% active; P43116;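 active = compounds whose cAMP rise, as percent of the full-agonist control response, exceeds 60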;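 also: rat C6 glioma line stably carrying human EP2 under a CMV promoter; the protocol text gives 20 µM as final concentration; 100% = response of wells given 1 µM PGE2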
Target sequence (P43116 whole entry, looked up): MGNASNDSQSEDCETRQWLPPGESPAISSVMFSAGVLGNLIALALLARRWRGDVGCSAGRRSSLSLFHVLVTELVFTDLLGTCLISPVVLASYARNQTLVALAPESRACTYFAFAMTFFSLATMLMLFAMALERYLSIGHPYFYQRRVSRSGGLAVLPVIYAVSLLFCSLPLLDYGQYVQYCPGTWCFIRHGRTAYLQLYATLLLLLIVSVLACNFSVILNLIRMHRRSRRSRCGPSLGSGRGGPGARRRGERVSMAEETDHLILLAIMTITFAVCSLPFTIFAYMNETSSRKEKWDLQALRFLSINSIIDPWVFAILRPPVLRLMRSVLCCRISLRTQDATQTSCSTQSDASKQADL
PGE2 EP2 inh – blocks the human prostaglandin E2 receptor EP2; P43116; C6 glioma cells expressing human EP2, cAMP TR-FRET; cells stimulated with saturating PGE2; inhibition, % at 25 µM; 260,000 tested, 0.52% active;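 active = percent inhibition above 40 after rounding to a whole number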;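 also: rat C6 glioma host cells with rolipram phosphodiesterase inhibitor present; the protocol text gives 20 µM as final concentration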
Hsp70 act – transcriptional activators of Hsp70; HeLa Hsp70 promoter luciferase reporter, luminescence; scaled: vehicle 0, proteasome-inhibitor control 100%; activation, % at 10 µM; 200,000 tested, 0.04% active;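 active = activation above the mean across all tested compounds plus 3 SD, cutoff set per campaign, cut at about 5.5% in these data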;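 also: 100% = MG132 at 30 µM as the positive control and 0% = DMSO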
Starred values were filed as active, the others as inactive; . = no result given; ! = a repeat was not active. This is a sample that favours compounds with a hit; in the whole collection about 1.7% have one here.

SMILES | Dynein transport | EP2 modulator | PGE2 EP2 inh | Hsp70 act
CCC(c1nnnn1C1CCCCC1)N(CCc1ccccc1)Cc1cc2cc(C)cc(C)c2[nH]c1=O (configuration not stated) | . | 44.8 | 6.1 | .
Cc1ccc(/C=C2\C(=O)ON=C2c2ccccc2)o1 | 0.758 | 16.5 | 3.1 | -0.3
O=C(O)C(Cc1ccccc1)N1C(=O)c2ccccc2C1=O (configuration not stated) | -0.358 | 4.6 | 5.7 | 0.2
O=C1OC2(c3ccc(O)cc3Oc3cc(O)ccc32)c2c1c(-c1ccccc1)c(-c1ccccc1)c(-c1ccccc1)c2-c1ccccc1 | . | 4.7 | 45.2* | .
O=C1NC(=O)N(c2ccc(F)cc2)C(=O)/C1=C/c1ccco1 | . | -120.2 | 53.3* | .
Ic1ccc2c(c1)N(c1ccccc1)c1cc(Nc3ccc4nc5ccc(I)cc5[n+](-c5ccccc5)c4c3)ccc1N2 | . | -0.5 | 44.4* | .
CC(=O)OCC(=O)[C@@]1(O)CC[C@H]2[C@@H]3CCC4=CC(=O)CC[C@]4(C)[C@H]3[C@@H](O)C[C@@]21C | -1.27 | 2.3 | 10.0 | -0.4
C/C(=N\NC(=O)c1ccccc1)c1ccc(N2CCOCC2)cc1 | -3.63* | -2.3 | 6.8 | -0.2
CC1Cc2ccccc2N1CC(=O)NC(=O)NCc1ccccc1 (configuration not stated) | -0.264 | 24.9 | 6.3 | -0.2
O=Nc1c(O)n(Cc2cccc(C(F)(F)F)c2)c2ccccc12 | -0.802 | 63.9* | 6.0 | -0.2
COc1cc2c(cc1NC(=S)Nc1cccc3ccccc13)oc1ccccc12 | -0.259 | -27.9 | 42.5* | 0.0
CCc1cc2c(C)cc(C)cc2nc1SCC(=O)NCc1ccc2c(c1)OCO2 | . | 72.0* | 19.4 | .
Cc1ccc(C(=O)N2CCCc3ccccc32)c(F)c1F | . | 61.5* | 4.1 | .
Cc1ccc(C(=O)C2=C(O)C(=O)N(Cc3ccccc3)C2c2cccnc2)o1 (configuration not stated) | 0.191 | 61.3* | 17.2 | -0.2
C=CCn1c(N2CCC(C(=O)NC3CCCC3)CC2)nc2ccccc21 | . | -14.4 | . | .
NCOC(=O)Cc1ccc(Br)cc1 | . | 10.4 | 54.5* | .
Cc1cc(-c2[nH]nc3c2C(c2ccc(C(F)(F)F)cc2)C(C#N)=C(N)O3)c(C)s1 (configuration not stated) | . | 60.8* | 11.8 | .
C/C(=N\NC(=S)NCc1ccccc1)c1ccccc1 | -0.709 | 22.0 | 4.4 | -0.1
COc1ccc2cc3c(N)nn(C(=O)Cc4ccccc4OC)c3nc2c1 | 0.925 | 0.0 | 12.5 | -0.3
O=C1c2ccccc2C(Nc2ccccc2)N1Cc1ccc2c(c1)OCO2 (configuration not stated) | 0.0311 | 71.9* | 8.9 | .
CN1[C@@H]2CC(OC(=O)[C@@H](CO)c3ccccc3)C[C@H]1[C@H]1O[C@H]12 (some centres not stated) | . | 24.0 | 51.8* | .
CCOc1ccc2[nH]c(=O)c(CN(CC3CCCO3)C(=S)NC3CCCCC3)cc2c1 (configuration not stated) | . | 69.8* | 12.7 | .
COCCCNC(=O)c1c(NC(=O)c2ccccc2C)sc2c1CCCC2 | . | -23.4 | 45.3* | .
Cc1ccc(S(=O)(=O)N2c3cc(C)ccc3OCC2C(C)(C)C)cc1 (configuration not stated) | . | 62.0* | 14.7 | 0.3
Cc1cc(C(=O)CCl)c(C)n1-c1cccc([N+](=O)[O-])c1 | -3.01 | -69.9 | 8.2 | 0.1
SMILES | Dynein transport | EP2 modulator | PGE2 EP2 inh | Hsp70 act
CCc1nnc(NC(=O)CSc2nc3cc(C)ccc3cc2CC)s1 | . | 18.7 | 13.1 | .
CC(=O)N(C1=C(Cl)C(=O)c2ccccc2C1=O)C1CCCCC1 | -6.01* | -30.1 | 124.0* | .
CCN(CC)C(=O)COc1ccc(CC(=O)O)cc1OC | 0.774 | -6.0 | 12.9 | -0.4
CCNC(=O)c1cc2c(=O)n3ccccc3nc2n(CCc2ccccc2)c1=N | . | -42.0 | 8.8 | .
Cc1nc2ccccc2nc1N1CCCCC1 | -0.0886 | 4.7 | 15.8 | 0.6
O=C(Nc1ccc(Cl)cc1)C1CCC(=O)N1Cc1ccccc1Cl (configuration not stated) | 0.354 | 5.2 | 15.4 | -0.4
Cc1ccccc1/C=C\c1nc2ccccc2c(=O)n1Cc1ccccc1 | -0.099 | 62.7* | 9.9 | 0.0
NC(=O)c1c(NC(=O)C2CC(c3c(F)cccc3Cl)=NO2)sc2c1CCCC2 (configuration not stated) | . | -157.8 | 10.9 | .
COc1ccc(/C=C/C(=O)NC(=S)Nc2ccc(S(=O)(=O)Nc3cc(C)on3)cc2)cc1 | . | -134.3 | 45.3* | .
CCc1nnc(NC(=O)CSc2nc3cc(C)c(C)cc3cc2CC)s1 | . | 68.7* | 19.8 | .
CC1CCc2c(sc3ncn4c(=O)n(CC(=O)NC5CC5)nc4c23)C1 (configuration not stated) | . | -16.3 | . | .
COc1ccc(-c2cc3nc4c(c(NCCCn5ccnc5)n3n2)CCC4)cc1 | . | -10.1 | 9.6 | .
CC1CCN(C(=O)c2cc3n(n2)C(C(F)(F)F)CC(c2ccco2)N3)C2CCCCC12 (configuration not stated) | . | 33.9 | 14.8 | .
CCn1c(=O)c(C(=O)NCc2ccccc2OC)c(O)c2ccccc21 | . | 62.3* | 13.7 | .
COc1ccc(NC(=O)C(=O)NCCN2CCN(C(=O)c3ccccc3)CC2)cc1 | . | -16.7 | 7.5 | .
COc1cc(C2Nc3cccc4cccc(c34)N2)ccc1OC(C)=O | -0.275 | -25.5 | 3.3 | -0.1
NC(=O)CSc1nc2ccccc2c(=O)n1CCc1ccccc1 | . | -62.1 | 12.5 | .
CCCNS(=O)(=O)c1ccc(-n2cnnn2)c(OC)c1 | 1.04 | 6.2 | 4.9 | 0.1
O=C(COc1ccccc1)Nc1ccccc1N1CCCCC1 | -0.462 | 63.8*! | 11.4 | 0.0
CC(SC#N)C(=O)C12CC3CC(CC(C3)C1)C2 (configuration not stated) | -6.76* | 28.0 | 3.7 | 0.1
CCn1c(=O)c(C(=O)NCc2cccnc2)c(O)c2ccccc21 | -0.811 | 64.7* | 11.2 | -0.1
N#Cc1cnc(SCC(=O)Nc2sc3c(c2C#N)CCCC3)nc1N | . | -53.8 | 19.2 | .
O=C1c2ccccc2-c2c(NCCc3ccccc3)c(=O)[nH]c3cccc1c23 | . | 65.8* | 10.3 | .
Cc1cc(C)c2c(=O)n(CC(=O)Nc3cccc(F)c3)sc2n1 | -1.62 | -53.8 | 84.0* | .
O=C(Nc1ccccc1N1CCCCC1)c1ccco1 | -0.414 | 63.5* | 10.8 | -0.3
SMILES | Dynein transport | EP2 modulator | PGE2 EP2 inh | Hsp70 act
C=CCNC(=O)c1c(NC(=O)c2ccc(OC)c(OC)c2)sc2c1CCCC2 | . | 66.3* | 7.3 | .
C=CCn1c2cc(C)sc2c2cnn(CC(=O)OC)c(=O)c21 | . | -2.9 | . | .
C/C(=N\[N-]C(=[SH+])SCc1ccccc1)c1ccccn1.[Cl][Cu] | . | -47.5 | 87.7* | .
COc1ccc2[nH]c(=O)c(CN(C(=S)NC(C)c3ccccc3)C3CCCC3)cc2c1 (configuration not stated) | . | 5.4 | 44.8* | .
COc1ccc2c(c1)cc(C)c1nn(CC(N)=O)c(=O)n12 | . | 84.0* | 13.8 | .
CCCCc1nc2sc3c(=O)[nH]cnc3c2c2c1CCCC2 | -0.438 | 60.7* | 10.0 | .
O=C(Nc1ccccc1)c1ccc(-c2ccccc2Cl)o1 | 0.486 | 8.6 | 11.1 | 0.2

Compound activity deposited in PubChem BioAssay by several laboratories.
